Source: ChEMBL document CHEMBL1156490, “TLR9 agonist acts by different mechanisms synergizing with bevacizumab in sensitive and cetuximab-resistant colon cancer xenografts” (2007)
Calls of active or inactive are those of the source. The calls are words filed in the database; no cut-off is given here.

Experiments:
Homo sapiens [1] = assay: Antitumor activity in cetuximab-resistant human GEO-CR tumor xenografted BALB/c mouse at 1 mg/kg, ip administered 3 times per week for 4 weeks; assay type: functional, organism-based; parameters: dose 1 mg/kg
Outline: (§1)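 Athymic nude mice, five weeks old, received s.c. GEO, LS174T or GEO-CR colon cancer cells (10^7 per mouse) in Matrigel. Tumors were detected after 7 days and groups of 10 were randomized. Dosing was i.p. at 1 mg/kg three times per week for 4 weeks. Tumor volume = π/6 × larger diameter × (smaller diameter)². Groups were compared by Student's t test.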

LS174T [2] = assay: Potentiation of bevacizumab-induced antitumor activity against human LS174T tumor xenografted BALB/c mouse at 1 mg/kg, ip three times a week for 4 weeks measured after 8 weeks; assay type: functional; settings: route intraperitoneal
Outline: (§2)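 Athymic nude mice, five weeks old, received s.c. GEO, LS174T or GEO-CR cells (10^7 per mouse) in Matrigel and were randomized at day 7, 10 per group. Dosing was i.p. 1 mg/kg three times weekly plus i.p. bevacizumab 5 mg/kg twice weekly, on days 7–11, 14–18 and 21–25; only the first agent continued on days 28–32. Tumor volume = π/6 × larger × (smaller diameter)². Analysis was by Student's t test.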

HUVEC [3] = assay: Inhibition of adhesion to matrix in HUVEC at 1 uM by cell adhesion assay; assay type: functional, cell-based; settings: Homo sapiens
Outline: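 Wells were precoated for 1 h with Matrigel (1 mg/ml) or 0.1% BSA in serum-free medium as a negative control. HUVEC (20,000 per well) were then plated in serum-free medium with or without 1 μM test agent, and adherent cells were quantified.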

HUVEC [4] = assay: Inhibition of VEGF-stimulated network formation in HUVEC at 1 uM; assay type: functional, cell-based; settings: Homo sapiens
Outline: (§3)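 HUVEC (4 × 10^5) in RPMI 1640 were seeded on solidified Matrigel (prepared 30 min at 37°C), with or without 1 μM test agent. Cultures were kept at 37°C and photographed at 0 and 24 h to assess capillary tube and network formation.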

HUVEC [5] = assay: Inhibition of VEGF-stimulated capillary tube formation in HUVEC at 1 uM; assay type: functional, cell-based; settings: Homo sapiens; outline: as §3
LS174T [6] = assay: Antitumor activity against human LS174T tumor xenografted BALB/c mouse assessed as tumor volume at 1 mg/kg, ip three times a week for 4 weeks measured after 8 weeks; assay type: functional; settings: route intraperitoneal; outline: as §1
Homo sapiens [7] = assay: Inhibition of activated form of VEGF expression in human GEO tumor xenografts in BALB/c mouse at 1 mg/kg, ip three times a week for 4 weeks measured after 8 weeks by ELISA; assay type: functional, organism-based; parameters: dose 1 mg/kg
Homo sapiens [8] = assay: Potentiation of bevacizumab-induced inhibition of activated form of VEGF expression in human GEO tumor xenografts in BALB/c mouse at 1 mg/kg, ip three times a week for 4 weeks measured after 8 week by ELISA; assay type: functional, organism-based; parameters: dose 1 mg/kg
Homo sapiens [9] = assay: Potentiation of bevacizumab-induced antitumor activity against human GEO tumor xenografted BALB/c mouse at 1 mg/kg, ip three times a week for 4 weeks measured after 8 weeks; assay type: functional, organism-based; parameters: dose 1 mg/kg; outline: as §2
Homo sapiens [10] = assay: Inhibition of activated form of pMAPK expression in human GEO tumor xenografts in BALB/c mouse at 1 mg/kg, ip three times a week for 4 weeks measured after 8 weeks by ELISA; assay type: functional, organism-based; parameters: dose 1 mg/kg
[11] = Potentiation of bevacizumab-induced antitumor activity in cetuximab-resistant human GEO-CR tumor xenografted BALB/c mouse assessed tumor volume at 1 mg/kg, ip; assay type: functional; settings: route intraperitoneal; outline: as §2
Homo sapiens [12] = assay: Inhibition of hVEGF level in human GEO tumor xenografts in BALB/c mouse at 1 mg/kg, ip three times a week for 4 weeks measured after 8 weeks by ELISA; assay type: functional, organism-based; parameters: dose 1 mg/kg
Outline: (§4)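 Serum was taken from killed xenograft-bearing mice and assayed by sandwich ELISA. Plates were coated overnight at 4°C with anti-hVEGF or anti-mVEGF polyclonal antibody (1 μg/ml in PBS, pH 7.5), with avidin–biotinylated HRP detection and absorbance read at 490 nm. Concentrations came from linear regression of recombinant hVEGF or mVEGF standard curves.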

Homo sapiens [13] = assay: Inhibition of total amount of MAPK and Akt in human GEO tumor xenografts in BALB/c mouse at 1 mg/kg, ip three times a week for 4 weeks measured after 8 weeks by ELISA; assay type: functional, organism-based; parameters: dose 1 mg/kg
Homo sapiens [14] = assay: Potentiation of bevacizumab-induced inhibition of mVEGF level in human GEO tumor xenografted in BALB/c mouse at 1 mg/kg, ip three times a week for 4 weeks measured after 8 weeks by ELISA; assay type: functional, organism-based; parameters: dose 1 mg/kg; outline: as §4
Homo sapiens [15] = assay: Inhibition of mVEGF level in human GEO tumor xenografted in BALB/c mouse at 1 mg/kg, ip three times a week for 4 weeks measured after 8 weeks by ELISA; assay type: functional, organism-based; parameters: dose 1 mg/kg; outline: as §4
Homo sapiens [16] = assay: Inhibition of activated form of pAkt expression in human GEO tumor xenografts in BALB/c mouse at 1 mg/kg, ip three times a week for 4 weeks measured after 8 weeks by ELISA; assay type: functional, organism-based; parameters: dose 1 mg/kg
Homo sapiens [17] = assay: Potentiation of bevacizumab-induced inhibition of activated form of pMAPK expression in human GEO tumor xenografts in BALB/c mouse at 1 mg/kg, ip three times a week for 4 weeks measured after 8 weeks by ELISA; assay type: functional, organism-based; parameters: dose 1 mg/kg
Homo sapiens [18] = assay: Antitumor activity against human GEO tumor xenografted BALB/c mouse at 1 mg/kg, ip three times a week for 4 weeks measured after 8 weeks; assay type: functional, organism-based; parameters: dose 1 mg/kg; outline: as §1
[19] = Potentiation of cetuximab-induced cytotoxicity in human MDA468 cells assessed as lysis at 5 uM by ADCC assay; assay type: functional, MDA-MB-468
Outline: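 Effector cells were nonadherent PBLs from human PBMCs, preincubated 24 h with or without 5 μM test agent. MDA468 targets were loaded with BATDA, treated with or without cetuximab (10 μg/ml), and mixed with effectors at varying ratios for 2 h at 37°C. Lysis was read by europium fluorescence in the supernatant.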

Homo sapiens [20] = assay: Potentiation of bevacizumab-induced inhibition of activated form of pAkt expression in human GEO tumor xenografts in BALB/c mouse at 1 mg/kg, ip three times a week for 4 weeks measured after 8 weeks by ELISA; assay type: functional, organism-based; parameters: dose 1 mg/kg
HUVEC [21] = assay: Inhibition of migration in HUVEC at 1 uM by wound healing assay; assay type: functional, cell-based; settings: Homo sapiens
Homo sapiens [22] = assay: Potentiation of bevacizumab-induced inhibition of hVEGF level in human GEO tumor xenografts in BALB/c mouse at 1 mg/kg, ip three times a week for 4 weeks measured after 8 weeks by ELISA; assay type: functional, organism-based; parameters: dose 1 mg/kg; outline: as §4
LS174T [23] = assay: Potentiation of bevacizumab-induced antitumor activity against human LS174T tumor xenografted BALB/c mouse assessed as induction of necrosis at 1 mg/kg, ip three times for week for 4 weeks measured after 8 weeks; assay type: functional; settings: route intraperitoneal
Outline: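 LS174T s.c. xenografts (10^7 cells in Matrigel) in nude mice received the combined i.p. schedule (1 mg/kg three times weekly plus bevacizumab 5 mg/kg twice weekly). Necrosis was judged by pathological and immunohistochemical analysis of formalin-fixed paraffin sections (5 μm).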

With `Cc1cn([C@H]2C[C@H](OP(O)(=S)OC[C@H]3O[C@@H](n4ccc(N)nc4=O)[C@H](O)[C@@H]3OP(O)(=S)OC[C@H]3O[C@@H](n4cc(C)c(=O)[nH]c4=O)C[C@@H]3OP(O)(=S)OC[C@H]3O[C@@H](n4cnc5c(=O)nc(N)[nH]c54)[C@H](O)[C@@H]3OP(O)(=S)OC[C@H]3O[C@@H](n4cnc5c(N)ncnc54)[C@H](O)[C@@H]3OP(O)(=S)OC[C@H]3O[C@@H](n4ccc(N)nc4=O)[C@H](O)[C@@H]3OP(O)(=S)OC[C@H]3O[C@@H](n4ccc5c(=O)nc(N)[nH]c54)C[C@@H]3OP(O)(=S)OC[C@H]3O[C@@H](n4cc(C)c(=O)[nH]c4=O)C[C@@H]3OP(O)(=S)OC[C@H]3O[C@@H](n4cc(C)c(=O)[nH]c4=O)C[C@@H]3OP(O)(=S)OC[C@H]3O[C@@H](n4ccc(N)nc4=O)[C@H](O)[C@@H]3OP(O)(=S)OC[C@H]3O[C@@H](n4cc(C)c(=O)[nH]c4=O)C[C@@H]3OP(O)(=S)OCC(O)COP(O)(=S)O[C@H]3C[C@H](n4cc(C)c(=O)[nH]c4=O)O[C@@H]3COP(O)(=S)O[C@H]3[C@@H](O)[C@H](n4ccc(=N)[nH]c4=O)O[C@@H]3COP(O)(=S)O[C@H]3C[C@H](n4cc(C)c(=O)[nH]c4=O)O[C@@H]3COP(O)(=S)O[C@H]3C[C@H](n4cc(C)c(=O)[nH]c4=O)O[C@@H]3COP(O)(=S)O[C@H]3C[C@H](n4ccc5c(=O)nc(N)[nH]c54)O[C@@H]3COP(O)(=S)O[C@H]3[C@@H](O)[C@H](n4ccc(N)nc4=O)O[C@@H]3COP(O)(=S)O[C@H]3[C@@H](O)[C@H](n4cnc5c(N)ncnc54)O[C@@H]3COP(O)(=S)O[C@H]3[C@@H](O)[C@H](n4cnc5c(=O)nc(N)[nH]c54)O[C@@H]3COP(O)(=S)O[C@H]3C[C@H](n4cc(C)c(=O)[nH]c4=O)O[C@@H]3COP(O)(=S)O[C@H]3[C@@H](O)[C@H](n4ccc(N)nc4=O)O[C@@H]3COP(O)(=S)O[C@H]3C[C@H](n4cc(C)c(=O)[nH]c4=O)O[C@@H]3CO)[C@@H](CO)O2)c(=O)[nH]c1=O` (stereo partly drawn) as the compound, how does the Activity (Homo sapiens [1]) read?
The Activity was “inactive”.

And the Activity (LS174T [2])?
Its Activity is 95%.

And the Activity (HUVEC [3])?
The Activity was “Active”.

And the Activity (HUVEC [4])?
The Activity was “Active”.

And the Activity (HUVEC [5])?
The Activity was “Active”.

What about the Activity (LS174T [6]) of the same compound?
The Activity was 1.6 cm3.

And the Activity (Homo sapiens [7])?
The Activity was “Active”.

What about the Activity (Homo sapiens [8]) of the same compound?
Its Activity is “Active”.

And the Activity (Homo sapiens [9])?
The Activity was “Active”.

What about the Activity (Homo sapiens [10]) of the same compound?
Its Activity is “Active”.

And the Activity [11]?
The Activity was 0.15 cm3.

What about the Activity (Homo sapiens [12]) of the same compound?
The Activity was “Active”.

And the Activity (Homo sapiens [13])?
The Activity was “inactive”.

And the Activity (Homo sapiens [14])?
The Activity was “inactive”.

What about the Activity (Homo sapiens [15]) of the same compound?
Its Activity is “inactive”.

And the Activity (Homo sapiens [16])?
Its Activity is “Active”.

What about the Activity (Homo sapiens [17]) of the same compound?
Its Activity is “Active”.

What about the Activity (Homo sapiens [18]) of the same compound?
Its Activity is “Active”.

What about the Activity [19] of the same compound?
The Activity was 60%.

And the Activity (Homo sapiens [20])?
The Activity was “Active”.

And the Activity (HUVEC [21])?
Its Activity is “Active”.

And the Activity (Homo sapiens [22])?
Its Activity is “Active”.

And the Activity (LS174T [23])?
Its Activity is 90%.
